According to ChEMBL document CHEMBL1268976, “Stereocontrolled facile synthesis and antimicrobial activity of oximes and oxime ethers of diversely substituted bispidines” (2010):
Converted amounts (≈) assume the structure as drawn.

Assays:
Type in all cases: functional
Bacillus subtilis = experiment: Antibacterial activity against Bacillus subtilis by broth microdilution method
In short: (§1)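 In vitro broth microdilution following the NCCLS standard for bacteria (M7-A5). The test panel was Bacillus subtilis, Staphylococcus aureus, Klebsiella pneumoniae and Pseudomonas aeruginosa.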

Staphylococcus aureus = experiment: Antibacterial activity against Staphylococcus aureus by broth microdilution method; in short: as §1
Klebsiella pneumoniae [1] = experiment: Antibacterial activity against Klebsiella pneumoniae by broth microdilution method; in short: as §1
Pseudomonas aeruginosa [2] = experiment: Antibacterial activity against Pseudomonas aeruginosa by broth microdilution method; in short: as §1
Candida albicans = experiment: Antifungal activity against Candida albicans by broth microdilution method
In short: (§2)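 Fungal panel of Candida albicans, Candida parapsilosis, Aspergillus niger and Cryptococcus neoformans, tested in vitro by standard NCCLS broth microdilution. The yeast susceptibility reference cited is M27-A.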

Candida parapsilosis = experiment: Antifungal activity against Candida parapsilosis by broth microdilution method; settings: Lodderomyces parapsilosis; in short: as §2
Aspergillus niger = experiment: Antifungal activity against Aspergillus niger by broth microdilution method; in short: as §2
Cryptococcus neoformans = experiment: Antimicrobial activity against Cryptococcus neoformans by broth microdilution method; in short: as §2
Klebsiella pneumoniae [3] = experiment: Ratio of compound MIC90 to gentamicin MIC90 for Klebsiella pneumoniae
Pseudomonas aeruginosa [4] = experiment: Ratio of gentamicin MIC90 to compound MIC90 for Pseudomonas aeruginosa

SMILES | MIC90 (Bacillus subtilis) | MIC90 (Staphylococcus aureus) | MIC90 (Klebsiella pneumoniae [1]) | MIC90 (Pseudomonas aeruginosa [2]) | MIC90 (Candida albicans) | MIC90 (Candida parapsilosis) | MIC90 (Aspergillus niger) | MIC90 (Cryptococcus neoformans) | Ratio (Klebsiella pneumoniae [3]) | Ratio (Pseudomonas aeruginosa [4])
CON=C1C2C(c3ccccc3OC)NC(c3ccccc3OC)C1C(c1ccccc1OC)NC2c1ccccc1OC (stereo not drawn) | 64 µg/mL (≈ 108 µM) | > 128 µg/mL | 8 µg/mL (≈ 13.5 µM) | 16 µg/mL (≈ 26.9 µM) | 64 µg/mL (≈ 108 µM) | 32 µg/mL (≈ 53.9 µM) | 4 µg/mL (≈ 6.74 µM) | 8 µg/mL (≈ 13.5 µM) | 4 | 
CON=C1C2C(c3ccc(C)cc3)NC(c3ccc(C)cc3)C1C(c1ccc(C)cc1)NC2c1ccc(C)cc1 (stereo not drawn) | 64 µg/mL (≈ 121 µM) | > 128 µg/mL | 8 µg/mL (≈ 15.1 µM) | 4 µg/mL (≈ 7.55 µM) | 64 µg/mL (≈ 121 µM) | 2 µg/mL (≈ 3.78 µM) | 64 µg/mL (≈ 121 µM) | > 128 µg/mL | 4 | 4
CON=C1C2C(c3ccccc3C)NC(c3ccccc3C)C1C(c1ccccc1C)NC2c1ccccc1C (stereo not drawn) | > 128 µg/mL | > 128 µg/mL | 16 µg/mL (≈ 30.2 µM) | 16 µg/mL (≈ 30.2 µM) | 64 µg/mL (≈ 121 µM) | 8 µg/mL (≈ 15.1 µM) | 64 µg/mL (≈ 121 µM) | > 128 µg/mL | 8 | 
CCCOc1ccc(C2NC(c3ccc(OCCC)cc3)C3C(=NOC)C2C(c2ccc(OCCC)cc2)NC3c2ccc(OCCC)cc2)cc1 (stereo not drawn) | > 128 µg/mL | > 128 µg/mL | 16 µg/mL (≈ 22.7 µM) | 64 µg/mL (≈ 90.7 µM) | > 128 µg/mL | > 128 µg/mL | 16 µg/mL (≈ 22.7 µM) | 32 µg/mL (≈ 45.3 µM) | 8 | 
CON=C1C2C(c3ccc(SC)cc3)NC(c3ccc(SC)cc3)C1C(c1ccc(SC)cc1)NC2c1ccc(SC)cc1 (stereo not drawn) | 64 µg/mL (≈ 97.3 µM) | > 128 µg/mL | 8 µg/mL (≈ 12.2 µM) | 4 µg/mL (≈ 6.08 µM) | 32 µg/mL (≈ 48.6 µM) | 16 µg/mL (≈ 24.3 µM) | 4 µg/mL (≈ 6.08 µM) | 8 µg/mL (≈ 12.2 µM) | 4 | 4
ON=C1C2C(c3cccc(Br)c3)NC(c3cccc(Br)c3)C1C(c1cccc(Br)c1)NC2c1cccc(Br)c1 (stereo not drawn) | > 128 µg/mL | > 128 µg/mL | > 128 µg/mL | > 128 µg/mL | > 128 µg/mL | > 128 µg/mL | > 128 µg/mL | > 128 µg/mL |  | 
ON=C1C2C(c3ccccc3)NC(c3ccccc3)C1C(c1ccccc1)NC2c1ccccc1 (stereo not drawn) | > 128 µg/mL | > 128 µg/mL | > 128 µg/mL | > 128 µg/mL | > 128 µg/mL | > 128 µg/mL | > 128 µg/mL | > 128 µg/mL |  | 
